Source: ChEMBL document CHEMBL4400542, “Epidermal Growth Factor Receptor-Targeted Multifunctional Photosensitizers for Bladder Cancer Imaging and Photodynamic Therapy” (J Med Chem, 2019)
pIC50: −log10 of the molar value.

Tests used:
[1] = Drug uptake in human UM-UC-3 cells xenografted in SCID mouse at 50 uCi, iv measured at 110 min post injection by PET imaging analysis; settings: in vivo
[2] = tested on: UMUC3; assay: Photo-activated cytotoxicity against human UM-UC-3 cells assessed as reduction in cell viability preincubated for 24 hrs followed by 1 J/cm2 light irradiation and measured after 48 hrs formulated with 1% tween 80 solution by MTT assay; format: functional, cell-based; settings: UMUC3, light or radiation study
How it was run: (§1)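 Cells plated at 10k per well, allowed 24 h to adhere, then PS added in two-fold dilutions from 1 µM top for 24 h. Irradiated at 665 nm, 1.0 J/cm2 at 3.2 mW/cm2. Viability by MTT 48 h after PDT: about 2 h incubation, formazan dissolved in DMSO, absorbance at 570 nm.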

[3] = tested on: UMUC3; assay: Photo-activated cytotoxicity against human UM-UC-3 cells assessed as reduction in cell viability preincubated for 24 hrs followed by 1 J/cm2 light irradiation and measured after 48 hrs formulated with 2% pluronic F-127 solution by MTT assay; format: functional, cell-based; settings: UMUC3, light or radiation study
How it was run: as §1

[4] = tested on: T-24; assay: Photo-activated cytotoxicity against human T24 cells assessed as reduction in cell viability preincubated for 24 hrs followed by 1 J/cm2 light irradiation and measured after 48 hrs formulated with 1% tween 80 solution by MTT assay; format: functional, cell-based; settings: T-24, light or radiation study
How it was run: as §1

[5] = tested on: T-24; assay: Photo-activated cytotoxicity against human T24 cells assessed as reduction in cell viability preincubated for 24 hrs followed by 1 J/cm2 light irradiation and measured after 48 hrs formulated with 2% pluronic F-127 solution by MTT assay; format: functional, cell-based; settings: T-24, light or radiation study
How it was run: as §1

[6] = Drug accumulation in human UM-UC-3 cells at 500 nM formulated with 1% tween 80 solution after 24 hrs by CARY-fluorimetry; format: ADME, cell-based; settings: umuc3, 24 h, 0.5 µM
[7] = Drug accumulation in human UM-UC-3 cells at 500 nM formulated with 2% pluronic F-127 solution after 24 hrs by CARY-fluorimetry; format: ADME, cell-based; settings: umuc3, 24 h, 0.5 µM
[8] = Drug accumulation in mitochondria of human UM-UC-3 cells at 500 nM formulated with 1% tween 80 solution after 24 hrs by mitotracker red based fluorimetry; format: ADME; settings: umuc3, 24 h, 0.5 µM
[9] = Drug accumulation in lysosomes of human UM-UC-3 cells at 500 nM formulated with 1% tween 80 solution after 24 hrs by lysosphere green based fluorimetry; format: ADME, subcellular, Lysosome; settings: umuc3, 24 h, 0.5 µM
[10] = Drug accumulation in mitochondria of human UM-UC-3 cells at 500 nM formulated with 2% pluronic F-127 solution after 24 hrs by mitotracker red based fluorimetry; format: ADME; settings: umuc3, 24 h, 0.5 µM
[11] = Drug accumulation in lysosomes of human UM-UC-3 cells at 500 nM formulated with 2% pluronic F-127 solution after 24 hrs by lysosphere green based fluorimetry; format: ADME, subcellular, Lysosome; settings: umuc3, 24 h, 0.5 µM
[12] = Drug accumulation in mitochondria of human T24 cells at 500 nM formulated with 1% tween 80 solution after 24 hrs by mitotracker red based fluorimetry; format: ADME; settings: t-24, 24 h, 0.5 µM
[13] = Drug accumulation in lysosomes of human T24 cells at 500 nM formulated with 1% tween 80 solution after 24 hrs by lysosphere green based fluorimetry; format: ADME, subcellular, Lysosome; settings: t-24, 24 h, 0.5 µM
[14] = Drug accumulation in mitochondria of human T24 cells at 500 nM formulated with 2% pluronic F-127 solution after 24 hrs by mitotracker red based fluorimetry; format: ADME; settings: t-24, 24 h, 0.5 µM
[15] = Drug accumulation in lysosomes of human T24 cells at 500 nM formulated with 2% pluronic F-127 solution after 24 hrs by lysosphere green based fluorimetry; format: ADME, subcellular, Lysosome; settings: t-24, 24 h, 0.5 µM
[16] = Drug uptake in human UM-UC-3 cells assessed as increase in gray value intensity at 500 nM after 48 hrs in presence of gleevec by Hoechst 33342 staining based fluorescence microscopy; format: ADME, cell-based; settings: umuc3, 24 h, 0.5 µM, in the assay text read “after 24 hrs” for “after 48 hrs”
How it was run: (§2)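 Cells plated at 100k per well, grown to 80% confluency, refreshed, then incubated 24 h with PS at 500 nM with or without Gleevec 5 µM. Washed twice with PBS, Hoechst 33342 added, imaged by fluorescence microscopy; grey value normalized to cell number, triplicate groups and images.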

[17] = Drug uptake in human UM-UC-3 cells assessed as increase in gray value intensity at 500 nM after 48 hrs in absence of gleevec by Hoechst 33342 staining based fluorescence microscopy; format: ADME, cell-based; settings: umuc3, 24 h, 0.5 µM, in the assay text read “24 hrs” for “48 hrs”
How it was run: as §2

[18] = Drug uptake in human UM-UC-3 cells assessed as increase in gray value intensity at 1 uM pretreated for 24 hrs followed by compound washout and measured after 4 hrs by Hoechst 33342 staining based fluorescence microscopy; format: ADME, cell-based; settings: umuc3, 4 h
How it was run: (§3)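 Cells pre-incubated 24 h with free erlotinib before PS addition. Legend describes PS at 1 uM or erlotinib at 3 uM for 4 h, then three warm PBS washes. Imaged by fluorescence microscopy; grey value per field normalized to cell count, triplicate wells, each imaged in triplicate.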

[19] = Drug uptake in human T24 cells assessed as increase in gray value intensity at 1 uM pretreated for 24 hrs followed by compound washout and measured after 4 hrs by Hoechst 33342 staining based fluorescence microscopy; format: ADME, cell-based; settings: t-24, 4 h
How it was run: as §3

[20] = Drug uptake in human UM-UC-3 cells xenografted in SCID mouse at 0.47 umol/kg formulated with 2% pluronic F-127 solution and measured at 24 hrs post injection by IVIS analysis; format: ADME, cell-based, UMUC3; settings: in vivo
How it was run: (§4)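 SCID mice (3/group) bearing UMUC3 or T24 tumors of 4–5 mm injected with PS at 0.47 µmol/kg in Tween80 or Pluronic F-127. Tumor, liver and skin fluorescence followed by IVIS optical imaging (ex 675 nm, em 720) at several time points including 24 h.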

[21] = Drug uptake in human UM-UC-3 cells xenografted in SCID mouse at 0.47 umol/kg formulated with 1% tween 80 solution and measured at 24 hrs post injection by IVIS analysis; format: ADME, cell-based, UMUC3; settings: in vivo
How it was run: as §4

[22] = Drug uptake in human T24 cells xenografted in SCID mouse at 0.47 umol/kg formulated with 2% pluronic F-127 solution and measured at 24 hrs post injection by IVIS analysis; format: ADME, cell-based, T-24; settings: in vivo
How it was run: as §4

[23] = Drug uptake in human T24 cells xenografted in SCID mouse at 0.47 umol/kg formulated with 1% tween 80 solution and measured at 24 hrs post injection by IVIS analysis; format: ADME, cell-based, T-24; settings: in vivo
How it was run: as §4

[24] = tested on: UMUC3; assay: Anti-tumor activity against human UM-UC-3 cells xenografted in SCID mouse assessed as tumor cure at 0.47 umol/kg, iv in presence of 135 J/cm2 light irradiation at 24 hrs post injection and measured at day 60; format: functional
How it was run: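 UMUC-3 cells implanted in right flank of SCID mice; at 4–5 mm tumors, PS given i.v. at 0.47 µmol/kg. Tumors exposed to 665 nm light, 135 J/cm2 at 75 mW/cm2, 24 h post-injection. Tumor regrowth monitored daily; mice euthanized at >400 mm3; tumor-free status scored at day 60.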

[25] = tested on: UMUC3; assay: Induction of oxidative stress in human UM-UC-3 cells assessed as increase in ROS production at 1 uM in presence of 1 J/cm2 light irradiation and measured at 20 min post light exposure by DCFDA-fluorescence based assay relative to control; format: functional
How it was run: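 UMUC3 cells at 10k per well; after 24 h, PS added at 1 µM for 24 h (Tween80 formulation). DCFDA 1 µM for 20 min, fluorescence read (ex 492, em 517). Then 665 nm light, 1 J total at 3.2 mW/cm2, and read again. No-DCFDA background subtracted; 0.05% H2O2 control wells.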

[26] = Stability at -4 degC for 2 months; format: physicochemical; settings: 1461 h
How it was run: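 Photosensitizer formulations in Tween80 or Pluronic F-127 were stored at -4 °C, alongside a -20 °C set, for two months. Stability was judged by visible precipitation and change in pH.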

[27] = Stability at -20 degC for 2 months; format: physicochemical; settings: 1461 h
How it was run: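 Formulated PS stored at -4 °C or -20 °C for two months; checked for precipitation and pH change.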

[28] = tested on: T-24; assay: Induction of apoptosis in human T24 cells assessed as increase in apoptotic cells at 1 uM in absence of light by Annexin V/propidium iodide-staining based flow cytometry; format: cell-based; settings: t-24, 1 µM
[29] = tested on: UMUC3; assay: Induction of apoptosis in human UM-UC-3 cells assessed as increase in apoptotic cells at 1 uM in absence of light by Annexin V/propidium iodide-staining based flow cytometry; format: cell-based; settings: umuc3, 1 µM

SMILES: OC[C@H]1OC(O)[C@H]([18F])[C@@H](O)[C@@H]1O (some centres undefined) [FLUDEOXYGLUCOSE F 18]
- Drug uptake [1]: Not Active

SMILES: CCC1=C(C)c2cc3[nH]c(cc4nc(c5c6[nH]c(cc1n2)c(C)c6C(=O)C5)[C@@H](CCC(=O)NCc1cccc(C#Cc2cccc(Nc5ncnc6cc(OCCOC)c(OCCOC)cc56)c2)c1)[C@@H]4C)c(C)c3C(C)OCc1cccc([127I])c1 (some centres undefined)
- pIC50 [2]: 7.44
- pIC50 [3]: 7.23
- pIC50 [4]: 6.86
- pIC50 [5]: 6.50
- Drug uptake [6]: Active
- Drug uptake [7]: Active
- Drug uptake [8]: Active
- Drug uptake [9]: Active
- Drug uptake [10]: Active
- Drug uptake [11]: Active
- Drug uptake [12]: Active
- Drug uptake [13]: Active
- Drug uptake [14]: Active
- Drug uptake [15]: Active
- Drug uptake [16]: Not Active
- Drug uptake [17]: Not Active
- Drug uptake [18]: Not Active
- Drug uptake [19]: Active
- Drug uptake [20]: Active
- Drug uptake [21]: Active
- Drug uptake [22]: Active
- Drug uptake [23]: Active
- Activity [24]: 55%
- fold change (FC) [25]: 4.5
- Stability [26]: Stable
- Stability [27]: Stable
- Activity [28]: Non-Toxic
- Activity [29]: Non-Toxic
